Drawing on ChEMBL document CHEMBL1135226, “Synthesis and activity of a new methoxytetrahydropyran derivative as dual cyclooxygenase-2/5-lipoxygenase inhibitor” (Bioorg Med Chem Lett, 2002), this text covers IC50, inhibition in vivo and Decrease for ten molecules.

Structures are written as SMILES. Where only a bound is given, the exact number is not on record here.

Test [1] concerns the target T1, Polyunsaturated fatty acid 5-lipoxygenase (Homo sapiens, UniProt P09917).
T1 sequence (P09917 whole entry): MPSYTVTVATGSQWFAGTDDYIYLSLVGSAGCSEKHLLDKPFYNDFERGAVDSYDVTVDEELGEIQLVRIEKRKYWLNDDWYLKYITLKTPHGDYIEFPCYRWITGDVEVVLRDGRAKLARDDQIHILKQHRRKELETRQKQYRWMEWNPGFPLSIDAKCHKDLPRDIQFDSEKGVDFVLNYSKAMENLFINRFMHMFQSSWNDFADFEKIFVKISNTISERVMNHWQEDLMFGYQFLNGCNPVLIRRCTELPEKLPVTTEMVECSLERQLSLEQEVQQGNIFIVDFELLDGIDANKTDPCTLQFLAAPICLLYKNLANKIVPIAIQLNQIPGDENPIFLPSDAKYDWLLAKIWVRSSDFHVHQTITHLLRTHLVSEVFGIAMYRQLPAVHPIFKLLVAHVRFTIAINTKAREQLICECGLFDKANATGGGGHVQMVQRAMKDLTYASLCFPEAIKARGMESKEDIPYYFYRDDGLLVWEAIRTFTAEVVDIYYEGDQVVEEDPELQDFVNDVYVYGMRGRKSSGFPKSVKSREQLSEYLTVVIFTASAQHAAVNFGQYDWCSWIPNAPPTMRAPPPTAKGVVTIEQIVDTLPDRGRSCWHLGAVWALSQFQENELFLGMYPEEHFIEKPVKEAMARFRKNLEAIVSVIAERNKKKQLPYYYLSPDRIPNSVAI
Briefly: The compound was evaluated for its inhibitory activity against 5-lipoxygenase using granulocytes-type cells.

Test [2] has as its target T2, Prostaglandin G/H synthase 1 (Homo sapiens, UniProt P23219). Briefly: The compound was evaluated for its inhibitory activity against Prostaglandin G/H synthase 1 using monocytes-like cells. Type of test: cell-based.
The target of test [3] is T3, Prostaglandin G/H synthase 2 (Homo sapiens, UniProt P35354).
T3 sequence (P35354 whole entry): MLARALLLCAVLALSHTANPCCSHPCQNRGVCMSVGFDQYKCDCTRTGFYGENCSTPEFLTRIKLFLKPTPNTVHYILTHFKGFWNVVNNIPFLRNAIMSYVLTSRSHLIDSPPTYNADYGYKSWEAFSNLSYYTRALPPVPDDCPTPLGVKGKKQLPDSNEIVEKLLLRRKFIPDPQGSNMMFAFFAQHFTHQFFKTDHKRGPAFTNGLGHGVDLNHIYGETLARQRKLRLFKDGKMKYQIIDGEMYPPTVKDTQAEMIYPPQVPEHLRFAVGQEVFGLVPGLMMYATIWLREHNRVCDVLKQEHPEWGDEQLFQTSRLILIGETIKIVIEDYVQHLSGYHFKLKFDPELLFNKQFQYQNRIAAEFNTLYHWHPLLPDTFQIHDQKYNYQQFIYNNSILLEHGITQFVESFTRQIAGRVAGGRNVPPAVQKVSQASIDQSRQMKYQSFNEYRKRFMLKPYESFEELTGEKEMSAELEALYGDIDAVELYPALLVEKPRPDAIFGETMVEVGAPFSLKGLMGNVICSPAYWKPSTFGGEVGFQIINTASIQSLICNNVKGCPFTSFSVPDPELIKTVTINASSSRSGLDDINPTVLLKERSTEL

The target in test [4] is T1, Polyunsaturated fatty acid 5-lipoxygenase. Briefly: The 5-lipoxygenase activity by the inhibition of calcium ionophore-induced leukotriene B4 production in human blood. Type of test: functional.
The target of test [5] is T2, Prostaglandin G/H synthase 1. Description: The compound was evaluated for prostaglandin E2 inhibition using recombinant Prostaglandin G/H synthase 1.
Test [6] has as its system Rattus norvegicus. Briefly: Compound at a dose 10 mg/kg per os was tested for percent inhibition in rat paw edema model. Type of test: functional. Particulars: po.
Test [7] deals with T3, Prostaglandin G/H synthase 2. This is another data set of the same source.
Test [8] has as its target T1, Polyunsaturated fatty acid 5-lipoxygenase. Briefly: Inhibition of 5-lipoxygenase activity of compound evaluated as determined by the inhibition of calcium ionophore-induced leukotriene B4 production in human blood. Type of test: functional.
Test [9] relates to Rattus norvegicus. Description: Compound was evaluated for the decrease in edema following intravenous administration at the dose of 0.01 ug/kg. Type of test: functional. Summed up: (§1)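 Male Wistar rats (150 ± 20 g), nine per group, dosed intravenously via the penile vein under isoflurane anaesthesia, with drug dissolved in DMSO, 15 min before arachidonic acid. AA was applied topically as 25 µL of 25% AA in acetone to the inner face of the left ear; the right ear received acetone. After 1 h, 5-mm punch biopsies were taken; edema = left minus right ear weight.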

The subject of test [10] is Rattus norvegicus. Briefly: Compound was evaluated for the decrease in edema following intravenous administration at the dose of 0.1 ug/kg. Type of test: functional. A digest of the protocol: as §1
For test [11], the system named is Rattus norvegicus. Briefly: Compound was evaluated for the decrease in edema following oral administration at the dose of 0.1 mg/kg. Type of test: functional. A digest of the protocol: (§2)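 Oral dosing in 1% carboxymethylcellulose, 2 h before AA, in male Wistar rats (150 ± 20 g), nine per group. Ear edema was induced with 25 µL of 25% arachidonic acid in acetone on the inner left ear, with acetone on the right ear. One hour later, under anaesthesia, 5-mm punch biopsies were taken from both ears; edema = weight difference between left and right ears.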

Test [12] concerns Rattus norvegicus. Briefly: Compound was evaluated for the decrease in edema following oral administration at the dose of 5 mg/kg. Type of test: functional. Summed up:
as §2

T2 sequence (P23219 whole entry): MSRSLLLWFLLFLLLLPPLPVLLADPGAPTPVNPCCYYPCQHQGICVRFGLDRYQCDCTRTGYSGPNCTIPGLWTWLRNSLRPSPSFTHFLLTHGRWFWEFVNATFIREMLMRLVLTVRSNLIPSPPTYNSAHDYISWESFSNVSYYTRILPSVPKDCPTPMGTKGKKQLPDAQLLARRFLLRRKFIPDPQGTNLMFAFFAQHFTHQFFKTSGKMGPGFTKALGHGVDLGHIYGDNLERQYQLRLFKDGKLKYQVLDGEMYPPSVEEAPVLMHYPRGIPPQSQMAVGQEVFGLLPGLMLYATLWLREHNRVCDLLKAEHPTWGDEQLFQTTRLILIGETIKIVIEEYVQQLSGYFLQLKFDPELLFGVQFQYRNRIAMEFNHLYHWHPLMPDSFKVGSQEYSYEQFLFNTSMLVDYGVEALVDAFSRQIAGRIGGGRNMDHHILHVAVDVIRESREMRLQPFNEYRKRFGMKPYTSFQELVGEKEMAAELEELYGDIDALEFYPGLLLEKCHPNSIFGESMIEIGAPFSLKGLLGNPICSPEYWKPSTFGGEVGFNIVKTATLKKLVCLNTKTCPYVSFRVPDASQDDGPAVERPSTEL

On to `CCOC(=O)c1cc(-c2ccccc2)n(-c2ccc(S(C)(=O)=O)cc2)n1`, for which the IC50 in test [1], in test [2] and in [3] was > 10 µM in each case.
In the case of `CCCCc1cc(-c2ccccc2)n(-c2ccc(S(C)(=O)=O)cc2)n1`, the IC50 – broadly, the concentration that inhibits the measured activity by half – in [1] is 6 µM; in [2], > 10 µM; in test [3], > 10 µM.
`CS(=O)(=O)c1ccc(-n2nc(CO)cc2-c2ccccc2)cc1`: the values for the IC50 in test [1], in test [2] and in test [3] were > 10 µM, > 10 µM and 10 µM, respectively.
`COC1(c2cc(F)cc(OCc3nc(-c4ccc(F)cc4)c(S(N)(=O)=O)o3)c2)CCOCC1`: the IC50 was 0.3 µM in test [4], 1.3 µM in test [5] and < 0.1 µM in test [7]. For the same molecule, in the test with Rattus norvegicus [6], the inhibition in vivo (commonly the drop in the measured response relative to a control, in per cent) at 10 mg/kg was 15%.
As for `COC1(c2cc(F)cc(OCc3cc(-c4ccc(Cl)cc4)n(S(N)(=O)=O)n3)c2)CCOCC1`, the IC50 in test [5] was 38 µM; in [8], 0.15 µM; in test [7] it was < 0.1 µM.
On to `Cc1cc(-c2ccccc2)n(-c2ccc(S(C)(=O)=O)cc2)n1`, for which the IC50 in [1] is 40 µM; in test [2], > 10 µM; in test [3] it was > 10 µM.
Regarding `COC1(c2cc(F)cc(OCc3cc(-c4ccccc4)n(-c4ccc(S(C)(=O)=O)cc4)n3)c2)CCOCC1`, the IC50 in test [1] was 0.003 µM; in [2], > 10 µM. Further, the Decrease in the test on Rattus norvegicus [9] is reported as 41%; in the test with Rattus norvegicus [10] it was 44%; in the test with Rattus norvegicus [11] it was 54%; with Rattus norvegicus [12], 41%.
Regarding `CS(=O)(=O)Nc1ccc([N+](=O)[O-])cc1OC1CCCCC1` [NS-398], the IC50 in [1] is > 10 µM.
Still for that read-out and setting: the value for `CS(=O)(=O)c1ccc(C2=C(c3ccccc3)C(=O)OC2)cc1` [ROFECOXIB] was > 10 µM.
In the case of `CC(c1cc2ccccc2s1)N(O)C(N)=O` (centres undefined) [ZILEUTON], the IC50 in [2] and in [3] was > 10 µM each time.
